Experiments:
[1] = Chemical stability of the compound in buffer assessed as compound remaining at pH 1 after 2 hrs by HPLC analysis; assay type: physicochemical; conditions: read-out: Stability
[2] = Chemical stability of the compound in buffer assessed as compound remaining at pH 1 after 8 hrs by HPLC analysis; assay type: physicochemical; conditions: read-out: Stability
[3] = Chemical stability of the compound in buffer assessed as compound remaining at pH 2 after 4 hrs by HPLC analysis; assay type: physicochemical; conditions: read-out: Stability
[4] = Chemical stability of the compound in buffer assessed as compound remaining at pH 2 after 8 hrs by HPLC analysis; assay type: physicochemical; conditions: read-out: Stability
[5] = Chemical stability of the compound in buffer assessed as compound remaining at pH 2 after 24 hrs by HPLC analysis; assay type: physicochemical; conditions: read-out: Stability
[6] = Chemical stability of the compound in buffer assessed as compound remaining at pH 4 after 2 hrs by HPLC analysis; assay type: physicochemical; conditions: read-out: Stability
[7] = Chemical stability of the compound in buffer assessed as compound remaining at pH 4 after 4 hrs by HPLC analysis; assay type: physicochemical; conditions: read-out: Stability
[8] = Chemical stability of the compound in buffer assessed as compound remaining at pH 4 after 8 hrs by HPLC analysis; assay type: physicochemical; conditions: read-out: Stability
[9] = Chemical stability of the compound in buffer assessed as compound remaining at pH 6 after 1 hr by HPLC analysis; assay type: physicochemical; conditions: read-out: Stability
[10] = Chemical stability of the compound in buffer assessed as compound remaining at pH 6 after 4 hrs by HPLC analysis; assay type: physicochemical; conditions: read-out: Stability
[11] = Chemical stability of the compound in buffer assessed as compound remaining at pH 6 after 8 hrs by HPLC analysis; assay type: physicochemical; conditions: read-out: Stability
[12] = Chemical stability of the compound in buffer assessed as compound remaining at pH 7.4 after 1 hr by HPLC analysis; assay type: physicochemical; conditions: read-out: Stability
[13] = Chemical stability of the compound in buffer assessed as compound remaining at pH 7.4 after 2 hrs by HPLC analysis; assay type: physicochemical; conditions: read-out: Stability
[14] = Chemical stability of the compound in buffer assessed as compound remaining at pH 7.4 after 24 hrs by HPLC analysis; assay type: physicochemical; conditions: read-out: Stability
[15] = Chemical stability of the compound in buffer assessed as compound remaining at pH 9 after 2 hrs by HPLC analysis; assay type: physicochemical; conditions: read-out: Stability
[16] = Stability of the compound in simulated intestinal fluid assessed as compound remaining at pH 7.5 after 1 hr by HPLC analysis; assay type: ADME; conditions: read-out: Stability
Method in brief: (§1)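 Drug incubated in simulated gastric fluid or simulated intestinal fluid and sampled at 0, 1, 2, 4, 8 and 24 h. Percent remaining was measured by reversed-phase C18 HPLC with photodiode-array detection, using a 20-min gradient of 10–70% acetonitrile against 10 mM sodium phosphate buffer at pH 7.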

[17] = Stability of the compound in simulated intestinal fluid assessed as compound remaining at pH 7.5 after 2 hrs by HPLC analysis; assay type: ADME; conditions: read-out: Stability; method in brief: as §1
[18] = Stability of the compound in simulated intestinal fluid assessed as compound remaining at pH 7.5 after 8 hrs by HPLC analysis; assay type: ADME; conditions: read-out: Stability; method in brief: as §1
[19] = Stability of the compound in simulated intestinal fluid assessed as compound remaining at pH 7.5 after 24 hrs by HPLC analysis; assay type: ADME; conditions: read-out: Stability; method in brief: as §1
[20] = Chemical stability of the compound in buffer assessed as pseudo-first-order rate constant at 40 degC at pH 7.4 by Arrhenius plot analysis; assay type: physicochemical
[21] = Chemical stability of the compound in buffer assessed as pseudo-first-order rate constant at 50 degC at pH 7.4 by Arrhenius plot analysis; assay type: physicochemical
[22] = Chemical stability of the compound in buffer assessed as pseudo-first-order rate constant at 4 degC at pH 7.4 by Arrhenius plot analysis; assay type: physicochemical
Method in brief: (§2)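 Pseudo-first-order kobsd at each temperature was fitted to an Arrhenius plot, which was extrapolated to 25 and 4 °C. t1/2 and t90 (time for 10% loss) were calculated from the extrapolated kobsd.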

[23] = Half life of the compound in buffer at 4 degC at pH 7.4; assay type: physicochemical; method in brief: as §2
[24] = Shelf life of the compound in buffer assessed as time for 10% loss of compound at 25 degC at pH 7.4; assay type: physicochemical; method in brief: as §2
alkaline phosphatase = target: T1, alkaline phosphatase (Bos taurus, UniProt P09487); assay: Half life of the compound in glycine buffer assessed as bovine intestinal mucosal alkaline phosphatase-mediated compound degradation at pH 9.8; assay type: ADME; conditions: cattle
T1 sequence (P09487 whole entry): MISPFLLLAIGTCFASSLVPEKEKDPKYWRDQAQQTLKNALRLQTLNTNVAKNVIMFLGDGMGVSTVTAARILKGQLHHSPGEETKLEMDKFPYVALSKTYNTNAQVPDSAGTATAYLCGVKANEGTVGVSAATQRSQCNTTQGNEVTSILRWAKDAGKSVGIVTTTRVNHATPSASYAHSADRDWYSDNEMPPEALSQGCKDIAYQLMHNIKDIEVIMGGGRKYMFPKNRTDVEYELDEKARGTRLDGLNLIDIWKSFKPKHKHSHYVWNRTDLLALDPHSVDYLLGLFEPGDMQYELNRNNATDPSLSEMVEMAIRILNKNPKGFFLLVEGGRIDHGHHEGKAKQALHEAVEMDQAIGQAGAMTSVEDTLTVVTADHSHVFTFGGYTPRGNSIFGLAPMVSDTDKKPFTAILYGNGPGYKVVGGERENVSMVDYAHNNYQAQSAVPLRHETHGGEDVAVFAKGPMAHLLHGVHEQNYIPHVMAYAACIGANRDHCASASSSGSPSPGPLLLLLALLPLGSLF
Method in brief: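 Conversion in glycine buffer pH 9.8 with alkaline phosphatase from bovine intestinal mucosa; loss of compound and formation of triptolide followed, first-order fit for half-life. Control run in same buffer without enzyme for 1 h.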

Mus musculus [25] = assay: Toxicity in athymic nude mouse xenografted with human HT-29 cells assessed as mortality at 0.9 mg/kg, ip administered for 2 weeks; assay type: organism-based; conditions: in vivo, 336 h
Mus musculus [26] = assay: Toxicity in athymic nude mouse xenografted with human HT-29 cells assessed as mortality at 0.9 mg/kg, ip administered for 2 weeks followed by 3 times per week; assay type: organism-based; conditions: in vivo, 336 h
Method in brief: (§3)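 Female athymic nude mice, 7–9 weeks old, received 1.74 × 10^6 HT-29 cells subcutaneously in the right flank in 50% Matrigel/McCoy's 5A. Randomized at 110 mm3, 10 per group. Intraperitoneal dosing in USP saline (0.2 mL) over a 28-day period on the stated schedule. Body weights were taken twice weekly; clinical signs and survival were recorded.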

Mus musculus [27] = assay: Toxicity in athymic nude mouse xenografted with human HT-29 cells assessed as weight gain at 0.9 mg/kg, ip administered 14 days measured post last dose; assay type: organism-based; conditions: in vivo, 336 h; method in brief: as §3
Mus musculus [28] = assay: Toxicity in athymic nude mouse xenografted with human A2780 cells assessed as dehydration at 1.2 mg/kg, po administered for 30 days; assay type: organism-based; conditions: in vivo, 720 h
Method in brief: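 Female athymic nude mice, 7–9 weeks old, received 2.5 × 10^6 A2780 cells subcutaneously in the flank in 50% Matrigel/RPMI 1640. Mice were randomized at a mean tumor volume of 188 mm3, 10 per group. Daily oral gavage in USP saline (0.2 mL) for 30 days, dosed on group-mean body weight. Clinical signs, survival and body weights were recorded.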

[29] = Stability of the compound in simulated gastric fluid assessed as compound remaining after 1 hr by HPLC analysis
[30] = Stability of the compound in simulated gastric fluid assessed as compound remaining after 8 hrs by HPLC analysis

CC(C)[C@]12O[C@H]1[C@@H]1O[C@]13[C@]1(O[C@H]1C[C@H]1C4=C(CC[C@@]13C)C(=O)OC4)[C@@H]2OCOP(=O)([O-])[O-].[Na+].[Na+] [MINNELIDE]
remaining at 2 h [1]: 79% | remaining at 8 h [2]: 39% | remaining at 4 h [3]: 95% | remaining at 8 h [4]: 94% | remaining at 24 h [5]: 83% | remaining at 2 h [6]: 100% | remaining at 4 h [7]: 100% | remaining at 8 h [8]: 99% | remaining at 1 h [9]: 100% | remaining at 4 h [10]: 100% | remaining at 8 h [11]: 100% | remaining at 1 h [12]: 100% | remaining at 2 h [13]: 100% | remaining at 24 h [14]: 100% | remaining at 2 h [15]: 100% | remaining at 1 h [16]: 100% | remaining at 2 h [17]: 100% | remaining at 8 h [18]: 99% | remaining at 24 h [19]: 99% | K [20]: 0.000494 h⁻¹ | K [21]: 0.001052 h⁻¹ | K [22]: 6.5 ×10⁻⁶ /hr | t1/2 [23]: 12.2 yr | Time [24]: 0.14 yr | half-life (alkaline phosphatase): 2 min | Activity (Mus musculus [25]): Toxic | Activity (Mus musculus [26]): Toxic | Activity (Mus musculus [27]): Toxic | Activity (Mus musculus [28]): Toxic | remaining at 1 h [29]: 93% | remaining at 8 h [30]: 47%

Source: ChEMBL document CHEMBL3739335, “Phosphonooxymethyl Prodrug of Triptolide: Synthesis, Physicochemical Characterization, and Efficacy in Human Colon Adenocarcinoma and Ovarian Cancer Xenografts” (J Med Chem, 2015)
